Legend:
[1] = Population pharmacokinetic model; type: in vivo, human
How it was run: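 Whole blood sampled 0–12 h post-dose and assayed by chemiluminescent microparticle immunoassay. Compartment models with first-order absorption; between-subject variability exponential, log-normal; categorical covariates as fractional change. Precision from 1000 bootstrap replicates (median, 95% percentile).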

[2] = metabolites excreted through the biliary route; cited from earlier work

For `C=CC[C@@H]1/C=C(\C)C[C@H](C)C[C@H](OC)[C@H]2O[C@@](O)(C(=O)C(=O)N3CCCC[C@H]3C(=O)O[C@H](/C(C)=C/[C@@H]3CC[C@@H](O)[C@H](OC)C3)[C@H](C)[C@@H](O)CC1=O)[C@H](C)C[C@@H]2OC` [tacrolimus, Tacrolimus], the “magnitude of BSV on CL/F” value ([1]; after inclusion of covariates) was 37%, the “magnitude of BSV on V/F” value ([1]; after inclusion of covariates) was 76.7% and the “Individual base model estimated apparent clearance CL/F, mean” value ([1]; extensive metabolizers (CEMCYP3A5)) was 45.0 L/h. For the same compound, the “Individual base model estimated apparent clearance CL/F, mean” value ([1]; intermediate metabolizers (CIMCYP3A5)) was 29.5 L/h, the “Individual base model estimated apparent clearance CL/F, mean” value ([1]; poor metabolizers (CPMCYP3A5)) was 19.8 L/h and the “magnitude of BSV on CL/F” value ([1]; before inclusion of covariates) was 46.6%. The “magnitude of BSV on V/F” value ([1]; before inclusion of covariates) was 83.2%, the “increase in CL/F compared to cPMCYP3A5” value ([1]; cEMCYP3A5) was ~2 fold and the “Typical value of CL/F” value ([1]; cEMCYP3A5, final model) was 44.3 L.hr^1. The “increase in CL/F compared to cPMCYP3A5” value ([1]; cIMCYP3A5) was ~1.5 fold, the “Typical value of CL/F” value ([1]; cIMCYP3A5, final model) was 28.6 L.hr^1 and the “Typical value of CL/F” value ([1]; cPMCYP3A5, final model) was 19.7 L.hr^1. The “BSV CL/F - η1, between-subject variability, estimate” value ([1]; final model) was 37.0 CV%, the “BSV CLp/F - η3, between-subject variability, estimate” value ([1]; final model) was 48.6 CV% and the “BSV V/F - η2, between-subject variability, estimate” value ([1]; final model) was 76.7 CV%. For the same compound, the “BSV ka - η4, between-subject variability, estimate” value ([1]; final model) was 69.4 CV%, the “Lag time - θlag, estimate” value ([1]; final model) was 0.828 h and the “Residual variability, proportional error - ε1, estimate” value ([1]; final model) was 9.00. The “ka - θka, absorption rate, estimate” value ([1]; final model) was 4.21 h⁻¹, the Vd/F ([1]; human, whole blood, oral) was 234 L and the clearance ([1]; human, whole blood, oral, 2.5 mg) was 328 mL/min. The clearance ([1]; human, whole blood, oral, 3.9 mg) was 477 mL/min, the clearance ([1]; human, whole blood, oral, 5.7 mg) was 738 mL/min and the “BSV V/F - η2, bootstrap median” value ([1]; nonparametric bootstrap n=1000) was 76.0 CV%. For the same compound, the “BSV ka - η4, bootstrap median” value ([1]; nonparametric bootstrap n=1000) was 68.6 CV%, the “Lag time - θlag, bootstrap median” value ([1]; nonparametric bootstrap n=1000) was 0.830 h and the “Residual variability, proportional error - ε1, bootstrap median” value ([1]; nonparametric bootstrap n=1000) was 8.90. The “V/F - θV/F, bootstrap median” value ([1]; nonparametric bootstrap n=1000) was 231 L, the “Vp/F - θVp/F, bootstrap median” value ([1]; nonparametric bootstrap n=1000) was 404 L and the “ka - θka, bootstrap median” value ([1]; nonparametric bootstrap n=1000) was 4.14 h⁻¹. The “CL/F - θCL/F, bootstrap median” value ([1]; nonparametric bootstrap n=1000, poor metabolizers) was 19.6 L/h and the “parent drug remaining unchanged” value [2] was “less than 1%”.

From publication PMC6105387 (Journal of clinical pharmacology, 2018)
